One test concerns the target D(2) dopamine receptor (Rattus norvegicus, UniProt P61169). Description: Inhibition constant against dopamine receptor D2 in rat. A digest of the protocol: (§1)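 Filtered on protamine-pretreated (0.2%) GF/B filters, washed with cold 50 mM Tris-HCl pH 7.4, gamma-counted. Nonspecific binding defined with 10 μM (+)-butaclamol. Scatchard and competition data fitted by iterative nonlinear least squares.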

Test [1] is filed under the species Rattus norvegicus. It is filed as functional, Striatum, Membrane.
The species entered for test [2] is Rattus norvegicus. Description: Inhibition constant on radiolabeled [125I]FIDA1 binding to rat striatal membranes. On the set-up: species or system Striatum, Membrane. A digest of the protocol: as §1
Test [3] is filed under the species Rattus norvegicus. Description: Inhibition constant on radiolabeled [125I]FIDA2 binding to rat striatal membranes. Also noted: species or system Striatum, Membrane. A digest of the protocol:
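Rat striatal membrane homogenate (40–60 μg protein) incubated with 125I-labeled ligand ± competitors in 0.2 mL assay buffer, 15 min at 37 °C with stirring. Filtered on protamine-pretreated (0.2%) GF/B filters, washed with cold 50 mM Tris-HCl pH 7.4, gamma-counted. Nonspecific binding defined with 10 μM (+)-butaclamol. Scatchard and competition data fitted by iterative nonlinear least squares.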

Test [4] is filed under the species Rattus norvegicus. Type of test: functional, Striatum, Membrane. This is another data set of the same source.

Where only a bound is given, the exact number is not on record here.

Sequence of D(2) dopamine receptor (P61169 whole entry): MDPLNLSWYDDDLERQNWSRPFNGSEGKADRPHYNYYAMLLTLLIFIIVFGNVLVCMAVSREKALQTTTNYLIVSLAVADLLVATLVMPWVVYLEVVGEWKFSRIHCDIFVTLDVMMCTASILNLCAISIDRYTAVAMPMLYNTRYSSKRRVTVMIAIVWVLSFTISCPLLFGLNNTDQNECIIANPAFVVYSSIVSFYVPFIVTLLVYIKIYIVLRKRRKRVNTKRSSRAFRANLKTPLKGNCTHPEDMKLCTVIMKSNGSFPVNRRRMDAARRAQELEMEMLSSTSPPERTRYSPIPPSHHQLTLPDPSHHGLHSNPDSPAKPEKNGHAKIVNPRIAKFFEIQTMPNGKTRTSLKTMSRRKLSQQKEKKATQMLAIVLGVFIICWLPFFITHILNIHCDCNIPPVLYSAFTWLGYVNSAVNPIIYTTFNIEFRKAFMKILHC

Consider `CCN1CCC[C@H]1CNC(=O)c1cc(CCCF)cc(OC)c1OC`, for which, on D(2) dopamine receptor, the Ki came to 0.02 nM.
Still for that read-out and setting: the value for `CCN1CCC[C@H]1CNC(=O)c1c(OC)ccc(I)c1O` [IOLOPRIDE] was 0.43 nM; that for `CCN1CCC[C@H]1CNC(=O)c1cc(I)ccc1OC` [IODOPRIDE] was 3 nM.
In the case of `COC(=O)[C@@H]1[C@H]2C[C@H]3c4[nH]c5ccccc5c4CCN3C[C@@H]2CC[C@@H]1O` [YOHIMBINE], the Ki in the test listed under Rattus norvegicus [1] came out at 505 nM.
`CCc1cc(Cl)c(OC)c(C(=O)NC[C@@H]2CCCN2CC)c1O` [ETICLOPRIDE]: the Ki in the test filed under Rattus norvegicus [2] was 0.014 nM; in the test listed under Rattus norvegicus [3] it was 0.06 nM.
On to `CC(C)(C)[C@@]1(O)CCN2C[C@@H]3c4ccccc4CCc4cccc(c43)[C@H]2C1`, for which the inhibitory constant (Ki) stood at 1.05 nM in the test listed under Rattus norvegicus [4] and 0.4 nM in the test listed under Rattus norvegicus [1].
As to `C=CCN1CC[C@]23c4c5ccc(O)c4O[C@H]2C(=O)CC[C@@]3(O)[C@H]1C5` [NALOXONE], the inhibition constant (Ki) in the test listed under Rattus norvegicus [4] and in the test filed under Rattus norvegicus [1] was > 10000 nM each time.
As for `NCCc1c[nH]c2ccc(O)cc12` [SEROTONIN], the inhibition constant Ki in the test listed under Rattus norvegicus [4] was > 5000 nM.
Take `CN1[C@@H]2CC[C@H]1C[C@@H](OC(=O)C(CO)c1ccccc1)C2` (some centres not stated) [ATROPINE]: the Ki in the test filed under Rattus norvegicus [4] and in the test filed under Rattus norvegicus [1] was > 10000 nM each time.
As to `CCN1CCC[C@H]1CNC(=O)c1cc(I)cc(OC)c1OC` [EPIDEPRIDE], the affinity on D(2) dopamine receptor corresponds to a Ki of 0.025 nM.
In turn, `CCCN1CCC[C@@H]2Cc3n[nH]cc3C[C@H]21` [QUINPIROLE] gave a Ki in the test filed under Rattus norvegicus [1] of 8000 nM.
On D(2) dopamine receptor, `CCN1CCC[C@H]1CNC(=O)c1c(O)c(I)cc(OC)c1OC` [IOXIPRIDE] had an inhibition constant (Ki) of 0.019 nM.
On the same count and under the same terms, the result for `CCN1CCC[C@H]1CNC(=O)c1cc(I)cc2c1OCC2` reads 0.106 nM.
With `CCN1CCC[C@H]1CNC(=O)c1c(O)c(Cl)cc(Cl)c1OC` [RACLOPRIDE], the results for the Ki in the test filed under Rattus norvegicus [2] and in the test listed under Rattus norvegicus [3] were 2.31 nM and 5 nM, respectively.
As for `CCN1CCC[C@H]1CNC(=O)c1c(OC)ccc(S(N)(=O)=O)c1I` [IODOSULPIRIDE], the Ki on D(2) dopamine receptor was 1.5 nM. That is a single-digit nanomolar value.
Same read-out and setting: the result for `CCN1CCC[C@@H]1CNC(=O)c1cccc(OC)c1OCCF` reads 13 nM; that for `COc1cc(Br)cc(C(=O)NC[C@@H]2CCCN2Cc2ccc(F)cc2)c1OC`, 0.147 nM.
